The source of these data is publication PMC4252766 (FEBS letters, 2014).

Assay [1] relates to BRPF1 bromodomain. The assay can be described thus: X-ray crystallography of BRPF1 bromodomain with histone peptides. It is filed as binding, human. The conditions noted are these: co-crystal structures PDB 4QYL (H2AK5ac) and 4QYD (H4K12ac). The gist of the method:
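E. coli-expressed BRPF1 bromodomain (residues 629–742), gel-filtered into 20 mM Tris pH 8.0, 150 mM NaCl, 1 mM DTT; 2.3 mM protein + 5 mM peptide; drops at 4°C. H2AK5ac: 0.2 M NH₄SO₄, 0.1 M MES pH 6.5, 30% PEG MME 5,000, seeding, 1% propylene glycol. H4K12ac: 0.1 M HEPES pH 7.5, 10% PEG 6,000, 5% MPD. Flash-cooled, 100 K.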

In assay [2] the test system is BRPF1 bromodomain. The settings on record: ref [31]; cited from earlier work.

With SGRG Kac QGGKARA [H2AK5ac], the “binding by x-ray crystallography” value in assay [1] was “bind”. In addition, in assay [2], the histone ligand preference result is given as “preferentially binds”.

For the substance GKGGKGLG Kac GGAKR [H4K12ac], in assay [1], the “binding by x-ray crystallography” value is reported as “bind”. In assay [2], the histone ligand preference result was “preferentially binds”.
